Measurements as given in article PMC10582678 (Clinical and Translational Science, 2023).

Tests used:
[1] = Safety, adverse events, single ascending dose; type: in vivo, human; settings: for AEs / Decreased leukocyte count / Decreased neutrophil count / Increased ALT / Increased blood cholesterol / Increased blood triglycerides / Abdominal discomfort / Constipation / Decreased lymphocyte count / Dermatitis allergic / Dyspepsia / Increased AST / Increased blood bilirubin / Increased blood creatinine / Lethargy / Mouth ulceration / Oropharyngeal pain / Sinus arrythmia / Treatment discontinuation due to AEs / Upper respiratory tract infection: n (%)
Procedure, shortened: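 Safety was monitored by vital signs, clinical laboratory tests, physical examination, 12-lead ECG, AEs and SAEs. AEs were coded with MedDRA 23.1 and graded by CTCAE 5.0. Subjects were discharged 6 days after the last dose, with a follow-up visit 8–14 days after the last dose. The safety set comprised randomized subjects who received active drug or placebo and had post-dose safety data.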

[2] = Plasma pharmacokinetics, multiple ascending doses; type: in vivo, human; settings: for CLss/F / AUC(0-t) / Cmax: mean ± SD; for AUC / Vd/F / concentration at 10 day / half-life / AUC(0-t) / Cmax / Tmax: human, plasma, oral; for AUC(0-t): AUC0-t; for Cmax: C max; for Tmax: T max
Procedure, shortened: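 This was a double-blind, placebo-controlled design with three cohorts of eight (6 active, 2 placebo). Cohorts received oral 200, 400 or 600 mg q.d. for 10 consecutive days, with extra predose trough samples on days 8 and 9. Plasma drug was measured by validated HPLC-tandem accurate mass spectrometry (5.00–5000 ng/mL). Noncompartmental parameters were reported for day 1 and day 10, with Rac(AUC) = AUC0-τ day 10/AUC0-t day 1.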

[3] = 27 subjects who received SAD 100 to 800 mg
[4] = 200 mg, MAD 200 mg q.d., Day 10
[5] = 400 mg, MAD 400 mg q.d., Day 10
[6] = 600 mg, MAD 600 mg q.d., Day 10

Structure (SMILES): N#CN1C[C@H](n2nc(-c3ccc(Oc4ccc(Cl)cn4)cc3)c(C(N)=O)c2N)CCC12CC2 [SN1011, 5-amino-3-(4-((5-chloro-2-pyridinyl)oxy)phenyl)-1-((6R)-4-cyano-4-azaspiro[2.5]octan-6-yl)-1H-pyrazole-4-carboxamide]
- blood triglycerides increased [1, 3]: 18.5%
- neutrophil count decreased [1, 3]: 14.8%
- number of AEs [1, 3]: 13
- subjects who experienced AEs [1, 3]: 33.3%
- white blood cell count decreased [1, 3]: 7.4%
- AEs ([1]; SAD 100 mg, any grade): 0
- Decreased leukocyte count ([1]; SAD 100 mg, any grade): 0
- Decreased neutrophil count ([1]; SAD 100 mg, any grade): 0
- Increased ALT ([1]; SAD 100 mg, any grade): 0
- Increased blood cholesterol ([1]; SAD 100 mg, any grade): 0
- Increased blood triglycerides ([1]; SAD 100 mg, any grade): 0
- Abdominal discomfort ([1]; SAD 100 mg): 0
- Constipation ([1]; SAD 100 mg): 0
- Decreased lymphocyte count ([1]; SAD 100 mg): 0
- Dermatitis allergic ([1]; SAD 100 mg): 0
- Dyspepsia ([1]; SAD 100 mg): 0
- Increased AST ([1]; SAD 100 mg): 0
- Increased blood bilirubin ([1]; SAD 100 mg): 0
- Increased blood creatinine ([1]; SAD 100 mg): 0
- Lethargy ([1]; SAD 100 mg): 0
- Mouth ulceration ([1]; SAD 100 mg): 0
- Oropharyngeal pain ([1]; SAD 100 mg): 0
- Sinus arrythmia ([1]; SAD 100 mg): 0
- Treatment discontinuation due to AEs ([1]; SAD 100 mg): 0
- Upper respiratory tract infection ([1]; SAD 100 mg): 0
- AEs ([1]; SAD 200 mg, any grade): 2 (33.3)
- Decreased leukocyte count ([1]; SAD 200 mg, any grade): 0
- Decreased neutrophil count ([1]; SAD 200 mg, any grade): 0
- Increased ALT ([1]; SAD 200 mg, any grade): 1 (16.7)
- Increased blood cholesterol ([1]; SAD 200 mg, any grade): 1 (16.7)
- Increased blood triglycerides ([1]; SAD 200 mg, any grade): 2 (33.3)
- Abdominal discomfort ([1]; SAD 200 mg): 0
- Constipation ([1]; SAD 200 mg): 0
- Decreased lymphocyte count ([1]; SAD 200 mg): 0
- Dermatitis allergic ([1]; SAD 200 mg): 0
- Dyspepsia ([1]; SAD 200 mg): 0
- Increased AST ([1]; SAD 200 mg): 0
- Increased blood bilirubin ([1]; SAD 200 mg): 0
- Increased blood creatinine ([1]; SAD 200 mg): 0
- Lethargy ([1]; SAD 200 mg): 0
- Mouth ulceration ([1]; SAD 200 mg): 0
- Oropharyngeal pain ([1]; SAD 200 mg): 0
- Sinus arrythmia ([1]; SAD 200 mg): 0
- Treatment discontinuation due to AEs ([1]; SAD 200 mg): 0
- Upper respiratory tract infection ([1]; SAD 200 mg): 0
- AEs ([1]; SAD 400 mg, any grade): 2 (33.3)
- Decreased leukocyte count ([1]; SAD 400 mg, any grade): 0
- Decreased neutrophil count ([1]; SAD 400 mg, any grade): 0
- Increased ALT ([1]; SAD 400 mg, any grade): 0
- Increased blood cholesterol ([1]; SAD 400 mg, any grade): 0
- Increased blood triglycerides ([1]; SAD 400 mg, any grade): 2 (33.3)
- Abdominal discomfort ([1]; SAD 400 mg): 0
- Constipation ([1]; SAD 400 mg): 0
- Decreased lymphocyte count ([1]; SAD 400 mg): 0
- Dermatitis allergic ([1]; SAD 400 mg): 0
- Dyspepsia ([1]; SAD 400 mg): 0
- Increased AST ([1]; SAD 400 mg): 0
- Increased blood bilirubin ([1]; SAD 400 mg): 0
- Increased blood creatinine ([1]; SAD 400 mg): 0
- Lethargy ([1]; SAD 400 mg): 0
- Mouth ulceration ([1]; SAD 400 mg): 0
- Oropharyngeal pain ([1]; SAD 400 mg): 0
- Sinus arrythmia ([1]; SAD 400 mg): 0
- Treatment discontinuation due to AEs ([1]; SAD 400 mg): 0
- Upper respiratory tract infection ([1]; SAD 400 mg): 0
- AEs ([1]; SAD 600 mg, any grade): 3 (50.0)
- Decreased leukocyte count ([1]; SAD 600 mg, any grade): 1 (16.7)
- Decreased neutrophil count ([1]; SAD 600 mg, any grade): 3 (50.0)
- Increased ALT ([1]; SAD 600 mg, any grade): 0
- Increased blood cholesterol ([1]; SAD 600 mg, any grade): 0
- Increased blood triglycerides ([1]; SAD 600 mg, any grade): 0
- Abdominal discomfort ([1]; SAD 600 mg): 0
- Constipation ([1]; SAD 600 mg): 0
- Decreased lymphocyte count ([1]; SAD 600 mg): 0
- Dermatitis allergic ([1]; SAD 600 mg): 0
- Dyspepsia ([1]; SAD 600 mg): 0
- Increased AST ([1]; SAD 600 mg): 0
- Increased blood bilirubin ([1]; SAD 600 mg): 0
- Increased blood creatinine ([1]; SAD 600 mg): 0
- Lethargy ([1]; SAD 600 mg): 0
- Mouth ulceration ([1]; SAD 600 mg): 0
- Oropharyngeal pain ([1]; SAD 600 mg): 0
- Sinus arrythmia ([1]; SAD 600 mg): 0
- Treatment discontinuation due to AEs ([1]; SAD 600 mg): 0
- Upper respiratory tract infection ([1]; SAD 600 mg): 0
- AEs ([1]; SAD 800 mg, any grade): 2 (33.3)
- Decreased leukocyte count ([1]; SAD 800 mg, any grade): 1 (16.7)
- Decreased neutrophil count ([1]; SAD 800 mg, any grade): 1 (16.7)
- Increased ALT ([1]; SAD 800 mg, any grade): 0
- Increased blood cholesterol ([1]; SAD 800 mg, any grade): 0
- Increased blood triglycerides ([1]; SAD 800 mg, any grade): 1 (16.7)
- Abdominal discomfort ([1]; SAD 800 mg): 0
- Constipation ([1]; SAD 800 mg): 0
- Decreased lymphocyte count ([1]; SAD 800 mg): 0
- Dermatitis allergic ([1]; SAD 800 mg): 0
- Dyspepsia ([1]; SAD 800 mg): 0
- Increased AST ([1]; SAD 800 mg): 0
- Increased blood bilirubin ([1]; SAD 800 mg): 0
- Increased blood creatinine ([1]; SAD 800 mg): 0
- Lethargy ([1]; SAD 800 mg): 0
- Mouth ulceration ([1]; SAD 800 mg): 0
- Oropharyngeal pain ([1]; SAD 800 mg): 0
- Sinus arrythmia ([1]; SAD 800 mg): 0
- Treatment discontinuation due to AEs ([1]; SAD 800 mg): 0
- Upper respiratory tract infection ([1]; SAD 800 mg): 0
- Abdominal discomfort ([1]; SAD All SN1011, N = 27): 0
- Constipation ([1]; SAD All SN1011, N = 27): 0
- Decreased leukocyte count ([1]; SAD All SN1011, N = 27): 2 (7.4)
- Decreased lymphocyte count ([1]; SAD All SN1011, N = 27): 0
- Decreased neutrophil count ([1]; SAD All SN1011, N = 27): 4 (14.8)
- Dermatitis allergic ([1]; SAD All SN1011, N = 27): 0
- Dyspepsia ([1]; SAD All SN1011, N = 27): 0
- Increased ALT ([1]; SAD All SN1011, N = 27): 1 (3.7)
- Increased AST ([1]; SAD All SN1011, N = 27): 0
- Increased blood bilirubin ([1]; SAD All SN1011, N = 27): 0
- Increased blood cholesterol ([1]; SAD All SN1011, N = 27): 1 (3.7)
- Increased blood creatinine ([1]; SAD All SN1011, N = 27): 0
- Increased blood triglycerides ([1]; SAD All SN1011, N = 27): 5 (18.5)
- Lethargy ([1]; SAD All SN1011, N = 27): 0
- Mouth ulceration ([1]; SAD All SN1011, N = 27): 0
- Oropharyngeal pain ([1]; SAD All SN1011, N = 27): 0
- Sinus arrythmia ([1]; SAD All SN1011, N = 27): 0
- Treatment discontinuation due to AEs ([1]; SAD All SN1011, N = 27): 0
- Upper respiratory tract infection ([1]; SAD All SN1011, N = 27): 0
- T last ([2]; MAD 200 mg q.d., Day 1, median (min, max)): 23.7 (23.7, 23.8) h
- CLss/F ([2]; MAD 200 mg q.d., Day 10): 27.2 ± 13.4 (49%) L/h
- T last ([2]; MAD 200 mg q.d., Day 10, median (min, max)): 120.0 (72.0, 120.0) h
- T last ([2]; MAD 400 mg q.d., Day 1, median (min, max)): 23.8 (23.7, 23.9) h
- CLss/F ([2]; MAD 400 mg q.d., Day 10): 27.4 ± 6.2 (23%) L/h
- T last ([2]; MAD 400 mg q.d., Day 10, median (min, max)): 120.0 (120.0, 120.0) h
- T last ([2]; MAD 600 mg q.d., Day 1, median (min, max)): 23.8 (23.7, 23.8) h
- CLss/F ([2]; MAD 600 mg q.d., Day 10): 30.0 ± 9.8 (33%) L/h
- T last ([2]; MAD 600 mg q.d., Day 10, median (min, max)): 120.0 (96.0, 120.0) h
- AUC ([2]; 200 mg): 8690 ± 3420 ng·h/mL
- Vd/F ([2]; 200 mg): 728 ± 161 L
- concentration at 10 day ([2]; 200 mg): 257 ± 111 ng/mL
- half-life ([2]; 200 mg): 20.5 ± 5.3 h
- AUC(0-t) ([2]; 200 mg, MAD 200 mg q.d., Day 1): 4280 ± 1130 ng·h/mL
- AUC(0-t) [2, 4]: 17300 ng·h/mL
- Cmax ([2]; 200 mg, MAD 200 mg q.d., Day 1, N = 5): 260 ± 54.8 ng/mL
- Cmax [2, 4]: 516 ± 172 ng/mL
- Tmax ([2]; 200 mg, MAD 200 mg q.d., Day 1, median (min, max)): 3 h
- Tmax ([2]; 200 mg, MAD 200 mg q.d., Day 10, median (min, max)): 3 h
- AUC ([2]; 400 mg): 15200 ng·h/mL
- Vd/F ([2]; 400 mg): 736 ± 181 L
- concentration at 10 day ([2]; 400 mg): 419 ± 121 ng/mL
- half-life ([2]; 400 mg): 19 ± 5.4 h
- AUC(0-t) ([2]; 400 mg, MAD 400 mg q.d., Day 1): 9170 ± 1640 ng·h/mL
- AUC(0-t) [2, 5]: 26400 ng·h/mL
- Cmax ([2]; 400 mg, MAD 400 mg q.d., Day 1): 727 ± 183 ng/mL
- Cmax [2, 5]: 1070 ± 234 ng/mL
- Tmax ([2]; 400 mg, MAD 400 mg q.d., Day 1, median (min, max)): 4 h
- Tmax ([2]; 400 mg, MAD 400 mg q.d., Day 10, median (min, max)): 3.5 h
- AUC ([2]; 600 mg): 22000 ng·h/mL
- Vd/F ([2]; 600 mg): 872 ± 345 L
- concentration at 10 day ([2]; 600 mg): 531 ± 264 ng/mL
- half-life ([2]; 600 mg): 20.4 ± 4.1 h
- AUC(0-t) ([2]; 600 mg, MAD 600 mg q.d., Day 1): 12200 ng·h/mL
- AUC(0-t) [2, 6]: 40300 ng·h/mL
- Cmax ([2]; 600 mg, MAD 600 mg q.d., Day 1): 910 ± 332 ng/mL
- Cmax [2, 6]: 1600 ± 497 ng/mL
- Tmax ([2]; 600 mg, MAD 600 mg q.d., Day 1, median (min, max)): 4 h
- Tmax ([2]; 600 mg, MAD 600 mg q.d., Day 10, median (min, max)): 2.5 h
- Tmax ([2]; MAD, steady-state conditions, across 200-600 mg q.d.): 2.5 to 3.5 h
- steady-state in the plasma achieved on ([2]; once daily administration): 8 days
